Measurements published in ChEMBL document CHEMBL1152649, “Synthesis, cytotoxicity and human telomerase inhibition activities of a series of 1,2-heteroannelated anthraquinones and anthra[1,2-d]imidazole-6,11-dione homologues” (2009).
Calls of active or inactive are those of the source. The calls are words filed in the database; no cut-off is given here.

What was measured:
HL-60(TB) = experiment: Antiproliferative activity against human HL-60(TB) cells assessed as cell growth at 10 uM; type: functional; settings: read-out: Activity
In short: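 NCI Developmental Therapeutics Program 60-cell-line one-dose screen at 10^-5 M. Readout is growth percentage of treated cells relative to untreated control cells.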

MDA-MB-231 = experiment: Antiproliferative activity against human MDA-MB-231 cells assessed as cell growth at 10 uM; type: functional; settings: read-out: Activity
In short: (§1)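 NCI 60 cell line panel, single-dose screen (10^-5 M) run by the developmental therapeutics program protocol. Results are given as growth percent of treated cells relative to untreated control cells for each line.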

MOLT-4 = experiment: Antiproliferative activity against human MOLT4 cells assessed as cell growth at 10 uM; type: functional; settings: read-out: Activity; in short: as §1
COLO 205 = experiment: Antiproliferative activity against human COLO205 cells assessed as cell growth at 10 uM; type: functional; settings: read-out: Activity; in short: as §1
SN12C = experiment: Antiproliferative activity against human SN12C cells assessed as cell growth at 10 uM; type: functional; settings: read-out: Activity; in short: as §1
A549 = experiment: Antiproliferative activity against human A549 cells assessed as cell growth at 10 uM; type: functional; settings: read-out: Activity; in short: as §1
DU-145 = experiment: Antiproliferative activity against human DU145 cells assessed as cell growth at 10 uM; type: functional; settings: read-out: Activity; in short: as §1
[1] = Antiproliferative activity against human Hs 578T cells assessed as cell growth at 10 uM; type: functional; settings: read-out: Activity; in short: as §1
SK-MEL-28 = experiment: Antiproliferative activity against human SK-MEL-28 cells assessed as cell growth at 10 uM; type: functional; settings: read-out: Activity; in short: as §1
U-251 = experiment: Antiproliferative activity against human U251 cells assessed as cell growth at 10 uM; type: functional; settings: read-out: Activity
In short: (§2)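 NCI 60 cell line panel, single dose (10^-5 M), run per the Developmental Therapeutics Program protocol (one dose mean graph). Each result is the growth percentage of treated cells relative to untreated control cells.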

M14 = experiment: Antiproliferative activity against human M14 cells assessed as cell growth at 10 uM; type: functional; settings: read-out: Activity; in short: as §1
UACC-62 = experiment: Antiproliferative activity against human UACC62 cells assessed as cell growth at 10 uM; type: functional; settings: read-out: Activity; in short: as §2
UO-31 = experiment: Antiproliferative activity against human UO31 cells assessed as cell growth at 10 uM; type: functional; settings: read-out: Activity; in short: as §2
HCC 2998 = experiment: Antiproliferative activity against human HCC2998 cells assessed as cell growth at 10 uM; type: functional; settings: read-out: Activity; in short: as §1
SF-539 = experiment: Antiproliferative activity against human SF539 cells assessed as cell growth at 10 uM; type: functional; settings: read-out: Activity; in short: as §1
[2] = Cytotoxicity against human H1299 cells at 10 uM after 48 hrs by MTT assay; type: functional; settings: NCI-H1299, 48 h
In short: (§3)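 H1299 non-small cell lung cancer cells were grown in RPMI 1640 with 10% FBS, penicillin and streptomycin at 37 °C under 5% CO2. About 2 × 10³ cells per well were seeded and left 24 h. Compounds were dissolved fresh in DMSO, diluted into complete medium and applied for 48 h. MTT was then added for 4 h at 37 °C, followed by lysis buffer (20% SDS, 50% DMF) for 16 h, and absorbance was read at 550 nm.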

OVCAR-8 = experiment: Antiproliferative activity against human OVCAR8 cells assessed as cell growth at 10 uM; type: functional; settings: read-out: Activity; in short: as §1
HCT-116 = experiment: Antiproliferative activity against human HCT116 cells assessed as cell growth at 10 uM; type: functional; settings: read-out: Activity; in short: as §1
A498 = experiment: Antiproliferative activity against human A498 cells assessed as cell growth at 10 uM; type: functional; settings: read-out: Activity; in short: as §1
TK-10 = experiment: Antiproliferative activity against human TK10 cells assessed as cell growth at 10 uM; type: functional; settings: read-out: Activity; in short: as §2
Malme-3M = experiment: Antiproliferative activity against human MALME-3M cells assessed as cell growth at 10 uM; type: functional; settings: read-out: Activity; in short: as §1
CCRF-CEM = experiment: Antiproliferative activity against human CCRF-CEM cells assessed as cell growth at 10 uM; type: functional; settings: read-out: Activity; in short: as §1
NCI-H522 = experiment: Antiproliferative activity against human NCI-H522 cells assessed as cell growth at 10 uM; type: functional; settings: read-out: Activity; in short: as §1
[3] = Cytotoxicity against human H1299 cells at 100 uM after 48 hrs by MTT assay; type: functional; settings: NCI-H1299, 48 h; in short: as §3
EKVX = experiment: Antiproliferative activity against human EKVX cells assessed as cell growth at 10 uM; type: functional; settings: read-out: Activity; in short: as §1
[4] = molecular target: Telomerase reverse transcriptase (Homo sapiens) (UniProt O14746); experiment: Inhibition of TERT in human H1299 cells assessed as residual transcriptional activity at 1 uM after 24 hrs by SEAP reporter gene assay; values are per cent of control
OVCAR-4 = experiment: Antiproliferative activity against human OVCAR4 cells assessed as cell growth at 10 uM; type: functional; settings: read-out: Activity; in short: as §1
SNB-19 = experiment: Antiproliferative activity against human SNB19 cells assessed as cell growth at 10 uM; type: functional; settings: read-out: Activity; in short: as §1
SF-268 = experiment: Antiproliferative activity against human SF268 cells assessed as cell growth at 10 uM; type: functional; settings: read-out: Activity; in short: as §1
PC-3 = experiment: Antiproliferative activity against human PC3 cells assessed as cell growth at 10 uM; type: functional; settings: read-out: Activity; in short: as §1
[5] = Cytotoxicity against human H1299 cells at 1 uM after 48 hrs by MTT assay; type: functional; settings: NCI-H1299, 48 h; in short: as §3
SNB-75 = experiment: Antiproliferative activity against human SNB75 cells assessed as cell growth at 10 uM; type: functional; settings: read-out: Activity; in short: as §2
SF-295 = experiment: Antiproliferative activity against human SF295 cells assessed as cell growth at 10 uM; type: functional; settings: read-out: Activity; in short: as §1
T47D = experiment: Antiproliferative activity against human T47D cells assessed as cell growth at 10 uM; type: functional; settings: read-out: Activity; in short: as §2
[6] = molecular target: Telomerase reverse transcriptase (Homo sapiens) (UniProt O14746); experiment: Inhibition of telomerase in human H1299 cells up to 100 uM by TRAP assay; type: cell-based
In short: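 PCR-based telomeric repeat amplification protocol (TRAP). The telomerase source was total lysate of H1299 lung cancer cells, with protein measured against BSA standards. Controls were extract without inhibitor and RNase A-treated extract.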

LOX IMVI = experiment: Antiproliferative activity against human LOXIMVI cells assessed as cell growth at 10 uM; type: functional; settings: read-out: Activity; in short: as §1
NCI/ADR-RES = experiment: Antiproliferative activity against human NCI/ADR-RES cells assessed as cell growth at 10 uM; type: functional; settings: read-out: Activity; in short: as §1
OVCAR-3 = experiment: Antiproliferative activity against human OVCAR-3 cells assessed as cell growth at 10 uM; type: functional; settings: read-out: Activity; in short: as §1
OVCAR-5 = experiment: Antiproliferative activity against human OVCAR5 cells assessed as cell growth at 10 uM; type: functional; settings: read-out: Activity; in short: as §1
SK-MEL-2 = experiment: Antiproliferative activity against human SK-MEL-2 cells assessed as cell growth at 10 uM; type: functional; settings: read-out: Activity; in short: as §1
HCT-15 = experiment: Antiproliferative activity against human HCT15 cells assessed as cell growth at 10 uM; type: functional; settings: read-out: Activity; in short: as §1
HT-29 = experiment: Antiproliferative activity against human HT-29 cells assessed as cell growth at 10 uM; type: functional; settings: read-out: Activity; in short: as §1
NCI-H226 = experiment: Antiproliferative activity against human NCI-H226 cells assessed as cell growth at 10 uM; type: functional; settings: read-out: Activity; in short: as §1
[7] = molecular target: Telomerase reverse transcriptase (Homo sapiens) (UniProt O14746); experiment: Inhibition of TERT in human H1299 cells assessed as residual transcriptional activity at 10 uM after 24 hrs by SEAP reporter gene assay; values are per cent of control

Telomerase reverse transcriptase (Homo sapiens), sequence (O14746 whole entry): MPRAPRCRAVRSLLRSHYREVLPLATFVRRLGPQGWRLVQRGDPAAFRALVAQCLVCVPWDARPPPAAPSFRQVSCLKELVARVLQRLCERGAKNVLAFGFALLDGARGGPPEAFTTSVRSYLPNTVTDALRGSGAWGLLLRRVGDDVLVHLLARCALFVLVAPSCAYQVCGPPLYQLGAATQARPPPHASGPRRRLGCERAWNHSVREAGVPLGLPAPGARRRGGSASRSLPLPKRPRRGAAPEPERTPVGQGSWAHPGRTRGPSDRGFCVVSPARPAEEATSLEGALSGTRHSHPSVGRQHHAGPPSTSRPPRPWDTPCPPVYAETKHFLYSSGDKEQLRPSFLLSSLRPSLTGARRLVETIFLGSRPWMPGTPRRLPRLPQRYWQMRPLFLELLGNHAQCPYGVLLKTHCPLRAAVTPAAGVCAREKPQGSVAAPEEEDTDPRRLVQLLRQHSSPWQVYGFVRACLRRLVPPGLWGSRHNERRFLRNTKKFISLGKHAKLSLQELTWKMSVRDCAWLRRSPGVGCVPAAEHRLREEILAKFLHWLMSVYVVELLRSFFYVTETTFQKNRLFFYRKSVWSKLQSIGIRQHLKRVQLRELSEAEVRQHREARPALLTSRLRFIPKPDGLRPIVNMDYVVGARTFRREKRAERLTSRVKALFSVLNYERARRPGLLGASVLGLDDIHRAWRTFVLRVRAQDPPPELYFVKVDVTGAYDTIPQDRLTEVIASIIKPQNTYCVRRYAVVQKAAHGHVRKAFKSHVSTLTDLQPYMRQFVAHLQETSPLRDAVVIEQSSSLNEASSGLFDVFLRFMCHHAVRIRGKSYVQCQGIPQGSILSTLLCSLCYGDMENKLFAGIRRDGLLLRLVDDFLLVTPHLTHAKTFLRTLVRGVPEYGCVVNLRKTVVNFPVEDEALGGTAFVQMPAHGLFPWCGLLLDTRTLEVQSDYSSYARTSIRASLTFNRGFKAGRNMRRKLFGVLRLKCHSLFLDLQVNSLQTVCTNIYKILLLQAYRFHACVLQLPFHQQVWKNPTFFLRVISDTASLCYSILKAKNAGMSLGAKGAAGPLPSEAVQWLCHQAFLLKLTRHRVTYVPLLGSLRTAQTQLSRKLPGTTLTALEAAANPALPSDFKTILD

## O=C1c2ccccc2C(=O)c2c1ccc1nc(-c3ccccc3)[nH]c21
HL-60(TB)
  growth at 10 µM: 99%
MDA-MB-231
  growth at 10 µM: 81.4%
MOLT-4
  growth at 10 µM: 88.3%
COLO 205
  growth at 10 µM: 92%
SN12C
  growth at 10 µM: 87.5%
A549
  growth at 10 µM: 79%
DU-145
  growth at 10 µM: 84.3%
[1]
  growth at 10 µM: 30.4%
SK-MEL-28
  growth at 10 µM: 60.4%
U-251
  growth at 10 µM: 97.1%
M14
  growth at 10 µM: 101%
UACC-62
  growth at 10 µM: 70.4%
UO-31
  growth at 10 µM: 57.6%
HCC 2998
  growth at 10 µM: 105%
SF-539
  growth at 10 µM: 96.2%
[2]
  viability at 10 µM: 72%
OVCAR-8
  growth at 10 µM: 91%
HCT-116
  growth at 10 µM: 82.4%
A498
  growth at 10 µM: 77%
TK-10
  growth at 10 µM: 82%
Malme-3M
  growth at 10 µM: 74.5%
CCRF-CEM
  growth at 10 µM: 86.3%
NCI-H522
  growth at 10 µM: 80.4%
[3]
  viability at 100 µM: 34%
EKVX
  growth at 10 µM: 77.1%
[4]
  residual activity: 81%
OVCAR-4
  growth at 10 µM: 73.4%
SNB-19
  growth at 10 µM: 102%
SF-268
  growth at 10 µM: 91.9%
PC-3
  growth at 10 µM: 52.5%
[5]
  viability at 1 µM: 79%
SNB-75
  growth at 10 µM: 75.1%
SF-295
  growth at 10 µM: 73.6%
T47D
  growth at 10 µM: 65.1%
[6]
  inhibition: inactive
LOX IMVI
  growth at 10 µM: 79.7%
NCI/ADR-RES
  growth at 10 µM: 90.2%
OVCAR-3
  growth at 10 µM: 69.2%
OVCAR-5
  growth at 10 µM: 109%
SK-MEL-2
  growth at 10 µM: 62.6%
HCT-15
  growth at 10 µM: 86.3%
HT-29
  growth at 10 µM: 83.2%
NCI-H226
  growth at 10 µM: 80.5%
[7]
  residual activity: 78%

## COc1cc(-c2nc3ccc4c(c3[nH]2)C(=O)c2ccccc2C4=O)ccc1O
HL-60(TB)
  growth at 10 µM: 123%
MDA-MB-231
  growth at 10 µM: 87.9%
MOLT-4
  growth at 10 µM: 96.4%
COLO 205
  growth at 10 µM: 101%
SN12C
  growth at 10 µM: 102%
A549
  growth at 10 µM: 97.9%
DU-145
  growth at 10 µM: 88.1%
[1]
  growth at 10 µM: 167%
SK-MEL-28
  growth at 10 µM: 132%
U-251
  growth at 10 µM: 103%
M14
  growth at 10 µM: 114%
UACC-62
  growth at 10 µM: 92.2%
UO-31
  growth at 10 µM: 80.7%
HCC 2998
  growth at 10 µM: 103%
SF-539
  growth at 10 µM: 102%
[2]
  viability at 10 µM: 70%
OVCAR-8
  growth at 10 µM: 93.4%
HCT-116
  growth at 10 µM: 90.4%
A498
  growth at 10 µM: 122%
TK-10
  growth at 10 µM: 174%
Malme-3M
  growth at 10 µM: 107%
CCRF-CEM
  growth at 10 µM: 94.7%
NCI-H522
  growth at 10 µM: 71.5%
[3]
  viability at 100 µM: 38%
EKVX
  growth at 10 µM: 89.1%
[4]
  residual activity: 85%
OVCAR-4
  growth at 10 µM: 83%
SNB-19
  growth at 10 µM: 97.4%
SF-268
  growth at 10 µM: 107%
PC-3
  growth at 10 µM: 88.1%
[5]
  viability at 1 µM: 71%
SNB-75
  growth at 10 µM: 86%
SF-295
  growth at 10 µM: 127%
T47D
  growth at 10 µM: 83.9%
[6]
  inhibition: inactive
LOX IMVI
  growth at 10 µM: 109%
NCI/ADR-RES
  growth at 10 µM: 103%
OVCAR-3
  growth at 10 µM: 125%
OVCAR-5
  growth at 10 µM: 97.1%
SK-MEL-2
  growth at 10 µM: 82.2%
HCT-15
  growth at 10 µM: 103%
HT-29
  growth at 10 µM: 101%
NCI-H226
  growth at 10 µM: 100%
[7]
  residual activity: 50%
